Shown is part of a subset that was picked to be rich in hits.
INS-1E ATP HTS = INS-1E beta cell protection from cytokine death. INS-1E cytokine-induced death, ATP luminescence, 48 h; normalised: neutral wells 0, positive control 100. protection from cytokine-induced ATP loss, % at 10 µM. actives 0.1% (n = 20,000). AID 488910;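 active = mean replicate protection from cytokine-induced ATP loss at least 50% and at least 75% of replicates each reaching 50%; inconclusive = meets only one of the two criteria, mean or replicate share; inactive = fails both the mean and replicate share criteria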
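Material: INS-1E rat cells; Quantity: 8000 cells/well; Buffer or medium: phenol-red-free RPMI with 5% fetal bovine serum; Probe or stimulus: cytokine cocktail of IFN-γ, TNF-α and IL-1β; Compound dosing: single test concentration per compound, delivered by pin transfer; Incubation: 48 h co-treatment, 10 min post-lysis read; Signal: CellTiter-Glo luminescence.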
A1 apoptosis 2 = blocks A1, raising caspase activity. 24,000 tested, under 10 active. caspase activation, % (concentration not given with the values). MEF A1-2A-BIM cells, caspase-Glo luminescence, 3 h; percent of clofoctol response, DMSO zero. AID 2465; in the data active = caspase activation above about 5.9%; inconclusive = no clear call, values can overlap the other calls; inactive = below about 2.2%
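Material: A1-2A-BIM-expressing MEF cells. Buffer or medium: RPMI-1640 plus 10% FBS. Incubation: cells settled overnight, compound exposure 3 h at 37 °C, 5% CO2. Signal: Caspase-Glo 3/7 luminescence, 1 h at room temperature.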
T cruzi intra = intracellular Trypanosoma cruzi inhibition | intracellular Trypanosoma cruzi in host cells, plate reader | activity score (inhibition), % at 5.01 µM | actives 4.9% (n = 22,000); in the data active = activity score above about 55%; inconclusive = no clear call, values can overlap the other calls;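 note: parasites and compound incubated about four days before reading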
Hits are given with their value; i = inactive; ? = inconclusive; nt = no result shown.

SMILES	INS-1E ATP HTS	A1 apoptosis 2	T cruzi intra
C[C@H](CO)N1C[C@H](C)[C@H](CN(C)C(=O)Nc2ccccc2)Oc2c(NS(=O)(=O)c3cn(C)cn3)cccc2C1=O	i	nt	i
COc1cccc(S(=O)(=O)N(C)C[C@@H]2Oc3ncc(C#Cc4ccc(C(F)(F)F)cc4)cc3C(=O)N([C@H](C)CO)C[C@@H]2C)c1	nt	nt	88.8
C[C@H](CO)N1C[C@H](C)[C@H](CN(C)Cc2ccc(C(F)(F)F)cc2)Oc2ccc(NC(=O)Nc3ccc(F)cc3)cc2CC1=O	i	nt	78
COC(=O)[C@H](Cc1ccc(N=[N+]=[N-])cc1)N[C@H](/C=C/C1CC1)[C@@H](O)Cc1ccccc1	nt	i	nt
C[C@@H]1CCCCO[C@@H](CN(C)Cc2ccc(Cl)c(Cl)c2)[C@@H](C)CN([C@H](C)CO)C(=O)c2cc(NC(=O)Nc3ccccc3)ccc2O1	i	nt	78
C[C@@H]1CN([C@@H](C)CO)C(=O)c2cc(NC(=O)Nc3ccc4c(c3)OCO4)ccc2O[C@@H](C)CCCCO[C@H]1CN(C)Cc1ccc(C(F)(F)F)cc1	nt	i	nt
C[C@@H]1CN([C@H](C)CO)C(=O)c2cc(NC(=O)Nc3cccc4ccccc34)ccc2O[C@@H]1CN(C)Cc1ccc(C(=O)Nc2ccccc2N)cc1	i	nt	i
C[C@H](CO)N1C[C@H](C)[C@H](CN(C)Cc2ccc(-c3ccccc3)cc2)Oc2ccc(NC(=O)C3CCCCC3)cc2CC1=O	i	nt	67.1
C[C@@H]1CN([C@H](C)CO)C(=O)Cc2cc(NC(=O)Nc3ccc(C(F)(F)F)cc3)ccc2O[C@H]1CN(C)Cc1ccc(C(F)(F)F)cc1	i	i	80.8
C[C@H]1CN([C@@H](C)CO)C(=O)Cc2cc(NC(=O)CCN3CCOCC3)ccc2O[C@H]1CN(C)C(=O)Nc1cccc2ccccc12	i	i	i
C[C@@H]1CN([C@H](C)CO)C(=O)c2cccc(NC(=O)c3ccncc3)c2O[C@@H]1CN(C)CC1CCCCC1	i	i	i
Cc1noc(C)c1S(=O)(=O)Nc1ccc2c(c1)CC(=O)N([C@H](C)CO)C[C@@H](C)[C@H](CN(C)C(=O)NC1CCCCC1)O2	i	nt	i
C[C@@H]1CN([C@@H](C)CO)C(=O)Cc2cc(NC(=O)c3ccncc3)ccc2O[C@@H]1CN(C)Cc1ccc(C(=O)Nc2ccccc2N)cc1	i	i	i
C[C@@H]1CN([C@H](C)CO)C(=O)c2cccc(NC(=O)Nc3ccc(C(F)(F)F)cc3)c2O[C@@H]1CN(C)C(=O)Nc1ccc2c(c1)OCO2	i	i	i
Cc1cccc(CN(C)C[C@@H]2Oc3ncc(-c4ccc(F)cc4)cc3C(=O)N([C@H](C)CO)C[C@@H]2C)c1	nt	nt	i
COc1ccc(CN(C)C[C@H]2Oc3ccc(NC(=O)Nc4ccc(C(F)(F)F)cc4)cc3CC(=O)N([C@@H](C)CO)C[C@@H]2C)cc1	i	i	i
C[C@H]1CN([C@@H](C)CO)C(=O)c2cccc(NC(=O)c3ccncc3)c2O[C@H]1CN(C)Cc1ccccc1	i	nt	81.3
C[C@H]1CN([C@@H](C)CO)C(=O)c2cc(N(C)C)ccc2O[C@H]1CN(C)Cc1ccc(-c2ccccc2)cc1	i	nt	i
C[C@@H]1CCCCO[C@H](CN(C)C(=O)CCCN(C)C)[C@@H](C)CN([C@H](C)CO)C(=O)c2cc(NC(=O)Cc3ccccc3)ccc2O1	i	i	i
Cc1ccc(S(=O)(=O)N(C)C[C@H]2Oc3ccc(N(C)C)cc3CC(=O)N([C@H](C)CO)C[C@H]2C)cc1	i	nt	i
C[C@@H]1CN([C@@H](C)CO)C(=O)c2cc(NC(=O)Nc3ccccc3)ccc2O[C@H]1CN(C)Cc1ccc(Cl)c(Cl)c1	i	i	i
Cc1noc(C)c1S(=O)(=O)N(C)C[C@H]1Oc2c(NS(C)(=O)=O)cccc2C(=O)N([C@@H](C)CO)C[C@H]1C	i	i	i
C[C@H](CO)N1C[C@H](C)[C@H](CN(C)S(=O)(=O)c2ccccc2)Oc2ccc(NC(=O)Nc3ccccc3)cc2C1=O	nt	i	i
Cc1noc(C)c1NC(=O)N(C)C[C@H]1OCCCC[C@@H](C)Oc2ccc(N(C)C)cc2C(=O)N([C@H](C)CO)C[C@@H]1C	i	i	i
COc1ccc(S(=O)(=O)Nc2ccc3c(c2)C(=O)N([C@H](C)CO)C[C@H](C)[C@H](CN(C)S(=O)(=O)c2ccccc2)O3)cc1	nt	nt	i
SMILES	INS-1E ATP HTS	A1 apoptosis 2	T cruzi intra
C[C@H]1CN([C@@H](C)CO)C(=O)Cc2cc(NC(=O)C3CCCCC3)ccc2O[C@@H]1CN(C)Cc1ccc(-c2ccccc2)cc1	i	nt	60.1
COc1ccc(NC(=O)N(C)C[C@H]2Oc3ccc(NC(=O)Nc4ccc(F)cc4)cc3C(=O)N([C@@H](C)CO)C[C@H]2C)cc1	i	nt	i
C[C@H](CO)N1C[C@H](C)[C@H](CN(C)C)Oc2ncc(-c3cccc(C(F)(F)F)c3)cc2C1=O	nt	i	81
C[C@@H]1CN([C@H](C)CO)C(=O)Cc2cc(NC(=O)Cc3cn(C)c4ccccc34)ccc2O[C@@H]1CN(C)S(=O)(=O)c1ccc(Cl)cc1	i	nt	67
C[C@@H]1CCCCO[C@H](CN(C)C(=O)Nc2ccc(C(F)(F)F)cc2)[C@H](C)CN([C@@H](C)CO)C(=O)c2cc(NC(=O)Nc3ccccc3)ccc2O1	nt	i	nt
COc1ccc([Si](C)(C)[C@@H]2[C@@H](CCn3cc(CCO)nn3)O[C@]3(C(=O)N(c4ccccc4)c4ccccc43)[C@H]2C)cc1	nt	12.2	nt
C[C@@H]1CN([C@@H](C)CO)C(=O)c2cccc(NC(=O)CCCCCC(=O)Nc3ccccc3N)c2O[C@H]1CN(C)S(=O)(=O)c1ccc(F)cc1	i	nt	i
C[C@@H]1CN([C@H](C)CO)C(=O)Cc2cc(NC(=O)Nc3ccc(F)cc3)ccc2O[C@H]1CN(C)Cc1ccc(C(F)(F)F)cc1	i	nt	73
C[C@@H]1CN([C@@H](C)CO)C(=O)Cc2cc(NC(=O)Cc3ccccc3)ccc2O[C@@H]1CN(C)C(=O)Nc1cccc2ccccc12	i	i	i
C[C@@H]1CN([C@@H](C)CO)C(=O)c2cc(NS(=O)(=O)c3ccccc3)ccc2O[C@@H](C)CCCCO[C@@H]1CN(C)C(=O)c1ccccc1	nt	i	nt
C[C@@H]1CN([C@H](C)CO)C(=O)Cc2cc(NC(=O)Nc3ccc4c(c3)OCO4)ccc2O[C@@H]1CN(C)S(=O)(=O)c1cccs1	i	i	i
C[C@H](CO)N1C[C@H](C)[C@H](CN(C)Cc2ccncc2)Oc2ccc(NC(=O)CCN3CCOCC3)cc2C1=O	nt	i	i
COc1ccc(S(=O)(=O)N(C)C[C@@H]2Oc3ccc(NC(=O)Cn4cnnn4)cc3CC(=O)N([C@@H](C)CO)C[C@H]2C)cc1	nt	i	nt

Screening results: PubChem BioAssay, Broad Institute
